Values joined by “and” are separate entries in the source; they are usually repeats but may differ in a detail not shown here. Identical values can stand only once. Like-named read-outs stand apart in the source and are kept apart here.
Key:
total Aβ1–x = total Aβ1–x formation; format: cell-based
Aβ1–37 and Aβ1–38 = assay: urea gel Western blotting of Aβ species; format: cell-based
hERG ion channel = hERG ion channel (Homo sapiens, UniProt Q12809); assay: hERG patch-clamp electrophysiology; format: cell-based
CYP3A4 [1] = target: T1, CYP3A4 (Homo sapiens, UniProt P08684); assay: CYP 3A4 HLM time-dependent inhibition; format: in vitro ADME
rabbit telemetry study = format: in vivo
[2] = 4 day oral dosing study in rats; format: in vivo
[3] = in vitro biotransformation assays; format: in vitro ADME
H4-APPsw cells = assay: Aβ species in cultured H4-APPsw cells by mass spectrometry; format: cell-based
[4] = projected human PK and dose; conditions: 110 mg QD, steady state
In short: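 Human PK was predicted by allometric scaling of rat, dog and cynomolgus monkey PK, then combined with a rat PK/PD indirect response model.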

pharmacokinetics in dog = conditions: male, beagle, in vivo, iv, 1 mg/kg
[5] = test system: rest of the CYP isoforms tested (other than the CYP2C subfamily); assay: CYP inhibition in human liver microsomes, rest of isoforms; format: in vitro ADME
pharmacokinetics in rat = conditions: Sprague-Dawley, in vivo, iv, 2 mg/kg
[6] = hemodynamics in conscious rats; format: in vivo; conditions: any dose studied
[7] = cited from earlier work
[8] = 2-week oral repeat dose toxicity study in rats; format: in vivo
In short: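 Rats received the test compound orally for 2 weeks at 10, 30 and 100 mg/kg in repeat dosing. Endpoints included signs of stress, food consumption, duodenal histology for Notch-related goblet cell metaplasia, and liver for hepatotoxicity and necrosis.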

Aβ peptide species = conditions: intravenous administration; cited from earlier work
CYP3A4 mRNA = CYP3A4 mRNA induction in cryopreserved primary human hepatocytes; format: cell-based; conditions: 3.3–10 μM
acute oral dose in dogs = format: in vivo
In short: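 Dogs received a single acute oral dose of 300 mg/kg. Bilirubin and other clinical pathology were assessed, and plasma Cmax and AUC were measured. Margins were taken relative to projected human Cmax and AUC at the efficacious clinical dose.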

Caco-2 permeability = format: in vitro ADME; conditions: human
[9] = pharmacokinetics in cynomolgus monkey; conditions: male, in vivo, iv, 1 mg/kg
CYP3A4 [10] = target: T1, CYP3A4; assay: recombinant CYP3A4 inhibition; format: in vitro ADME
In short: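 Recombinant human CYP3A4 was incubated with the test compound for 30 min, and an IC50 was determined.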

CYP2C subfamily = assay: CYP inhibition in human liver microsomes, CYP2C subfamily; format: in vitro ADME
[11] = single oral doses 10 to 1200 mg, multiweek daily 50 to 200 mg

T1 sequence (P08684 whole entry): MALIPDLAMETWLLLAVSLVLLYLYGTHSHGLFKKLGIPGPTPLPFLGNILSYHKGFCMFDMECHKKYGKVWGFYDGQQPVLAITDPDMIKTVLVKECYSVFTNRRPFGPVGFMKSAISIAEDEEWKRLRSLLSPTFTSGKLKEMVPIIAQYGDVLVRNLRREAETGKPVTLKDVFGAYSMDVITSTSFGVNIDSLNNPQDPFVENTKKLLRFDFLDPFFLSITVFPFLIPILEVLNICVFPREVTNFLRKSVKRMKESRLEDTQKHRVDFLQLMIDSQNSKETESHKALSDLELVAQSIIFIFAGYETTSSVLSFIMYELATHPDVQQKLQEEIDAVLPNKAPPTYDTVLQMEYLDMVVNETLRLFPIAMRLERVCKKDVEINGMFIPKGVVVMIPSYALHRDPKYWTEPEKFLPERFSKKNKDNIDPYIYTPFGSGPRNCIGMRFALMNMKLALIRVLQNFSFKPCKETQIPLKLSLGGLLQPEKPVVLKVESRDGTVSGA
Sequence of hERG ion channel (Q12809 whole entry): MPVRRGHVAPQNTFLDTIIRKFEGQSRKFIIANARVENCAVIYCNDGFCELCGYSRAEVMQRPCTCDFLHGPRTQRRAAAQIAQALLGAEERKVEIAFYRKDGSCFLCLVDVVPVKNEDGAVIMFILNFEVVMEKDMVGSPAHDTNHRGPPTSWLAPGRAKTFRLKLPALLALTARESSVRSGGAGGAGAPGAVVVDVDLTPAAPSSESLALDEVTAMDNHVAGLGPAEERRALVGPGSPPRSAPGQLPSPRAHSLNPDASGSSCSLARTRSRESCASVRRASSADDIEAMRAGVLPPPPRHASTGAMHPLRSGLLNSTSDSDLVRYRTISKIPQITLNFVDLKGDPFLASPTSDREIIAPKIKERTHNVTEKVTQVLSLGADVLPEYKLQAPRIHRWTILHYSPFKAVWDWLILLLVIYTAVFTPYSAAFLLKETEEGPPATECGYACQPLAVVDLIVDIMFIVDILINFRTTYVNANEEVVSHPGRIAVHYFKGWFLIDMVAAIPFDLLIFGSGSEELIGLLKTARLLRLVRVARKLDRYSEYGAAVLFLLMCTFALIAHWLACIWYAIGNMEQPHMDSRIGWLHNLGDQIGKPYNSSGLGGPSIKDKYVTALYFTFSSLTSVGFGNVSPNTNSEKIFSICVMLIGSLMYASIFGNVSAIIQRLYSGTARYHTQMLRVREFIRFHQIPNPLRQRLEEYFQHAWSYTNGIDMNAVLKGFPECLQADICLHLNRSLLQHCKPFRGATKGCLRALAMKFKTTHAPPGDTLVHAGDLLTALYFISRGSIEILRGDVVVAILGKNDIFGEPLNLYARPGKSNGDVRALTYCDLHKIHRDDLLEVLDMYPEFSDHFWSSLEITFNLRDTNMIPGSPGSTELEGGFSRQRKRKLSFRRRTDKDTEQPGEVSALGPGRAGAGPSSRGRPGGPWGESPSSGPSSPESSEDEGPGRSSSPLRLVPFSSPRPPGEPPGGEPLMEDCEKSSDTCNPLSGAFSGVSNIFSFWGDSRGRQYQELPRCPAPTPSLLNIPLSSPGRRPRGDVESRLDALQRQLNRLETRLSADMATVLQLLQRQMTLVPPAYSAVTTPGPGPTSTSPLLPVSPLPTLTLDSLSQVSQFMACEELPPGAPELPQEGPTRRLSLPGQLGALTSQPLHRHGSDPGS

## CNc1nc(Nc2ccc(-n3cncn3)c(OC)c2)nc(-c2ccccc2)n1 [Compound 1]
Total Aβ1–x
  effect on total Aβ1–x formation: No effect
Aβ1–37 and Aβ1–38
  levels of Aβ1–37 and Aβ1–38: increased levels

## CNc1nc(Cc2ccccc2)nc(Nc2ccc(-n3cnc(C)c3)c(OC)c2)n1 [Compound 2, 6-benzyl-N2-(3-methoxy-4-(4-methyl-1H-imidazol-1-yl)phenyl)-N4-methyl-1,3,5-triazine-2,4-diamine]
hERG ion channel; in words
  hERG inhibition: potent hERG inhibition
CYP3A4 [1]; in words
  CYP3A4 inhibition: potent and time-dependent CYP3A4 inhibition

## CNc1nc(Nc2ccc(-n3cnc(Cl)c3)c(OC)c2)nc2c1CC[C@H]2c1ccccc1 [Compound 3]
Rabbit telemetry study; rabbit telemetry
  safety margin vs the hERG NOAEL: 40 fold
[2]; 4 days oral, 10, 30, and 100 mg/kg
  tissue examination finding: hepatocellular necrosis at all doses studied
[2]; 4 days oral, all doses, visibly yellow plasma
  plasma bilirubin finding: increase in unconjugated bilirubin
[3]
  metabolism: confined to N-demethylation and monohydroxylation of the D-ring

## CNc1nc(Nc2ccc(-n3cnc(C)n3)c(OC)c2)nc2c1CC[C@H]2c1ccc(F)cc1 [Compound 4, (S)-7-(4-fluorophenyl)-N^2-(3-methoxy-4-(3-methyl-1H-1,2,4-triazol-1-yl)phenyl)-N^4-methyl-6,7-dihydro-5H-cyclopenta[d]pyrimidine-2,4-diamine]
H4-APPsw cells
  change in Aβ1–37 and Aβ1–38: corresponding increase
  change in Aβ1–42 and Aβ1–40: large decrease
[4]
  projected human brain Aβ1–42 reduction: 31%
hERG ion channel
  fold less potent at hERG than compound 3: 6 fold
Pharmacokinetics in dog
  clearance at 24 h: 12.5 ± 1.2 mL/min/kg
[5]
  IC50: > 17 µM
AMES
  AMES result: negative
Pharmacokinetics in rat
  clearance at 24 h: 11.2 ± 0.4 mL/min/kg
Total Aβ1–x; concentrations up to 10 μM, Aβ1–x ELISA, H4-APPsw cells
  total Aβ1–x: unchanged
[6]
  hemodynamic effects (blood pressure, heart rate): not seen
[7]; 200 mg for 24 days
  ALT finding: ALT elevations were observed
[7]; dosed acutely
  tolerability: well tolerated
[7]; [11]
  Aβ1–37 and Aβ1–38 in plasma and CSF: dose-dependent increase
  Aβ1–42 and Aβ1–40 in plasma and CSF: decrease
  total Aβ1–x in plasma and CSF: no change
Rabbit telemetry study; unconscious rabbits, 3 mg/kg
  change in QTcf: no change
Rabbit telemetry study; unconscious rabbits, 10 mg/kg
  exposure: 50 µM
Rabbit telemetry study; unconscious rabbits, doses of 10 mg/kg and higher
  hemodynamic effects: increased blood pressure and decreased heart rate
[8]; 2-week oral
  Notch-related goblet cell metaplasia in the duodenum: no Notch-related goblet cell metaplasia
  bilirubin finding: minimal, nontoxicologically significant bilirubin elevation
  hepatotoxicity or necrosis: no hepatotoxicity or necrosis was observed
[8]; 2-week oral, 10, 30, and 100 mg/kg
  tolerability: well tolerated
[8]; 2-week, 100 mg/kg oral
  findings in high dose group: stress and reduced food consumption effects
[8]; 2-week, NOAEL 30 mg/kg, vs 4 μM·h
  margin over the projected human efficacious exposure at the NOAEL: 48 fold
Aβ peptide species
  distribution among Aβ peptide species in rat brain and CSF: same distribution among Aβ peptide species was recapitulated
CYP3A4 mRNA
  elevation of CYP3A4 mRNA: 36–43%
Acute oral dose in dogs; 300 mg/kg
  margin in Cmax to the projected efficacious clinical dose: 43 fold
Acute oral dose in dogs; acute oral dose of 300 mg/kg
  tolerability: tolerated with no significant changes in bilirubin levels or other clinical pathological assessments
Caco-2 permeability
  Papp: 3.5 ×10⁻⁶ cm/s
[9]
  clearance at 24 h: 31.3 ± 9.5 mL/min/kg
CYP3A4 [10]
  IC50: 0.51 µM
CYP3A4 [1]; HLM
  CYP 3A4 HLM time-dependent inhib. KI: 82.5 µM and 83 µM
CYP2C subfamily
  CYP2C subfamily IC50s: single digit micromolar

— article PMC6421538 (ACS Medicinal Chemistry Letters, 2019)
